# Experimental data gathered from unrelated publications.
# pIC50: −log10 of the molar value.
# Effect on: cell growth or viability
SMILES,cell line,technique,time,pIC50
N#Cc1ccc(COC[C@H]2O[C@@H](n3c(NCc4ccc(Cl)c(Cl)c4)nc4c(N)ncnc43)[C@H](O)[C@@H]2O)cc1,HD-MB03,,,5.47
CC1(C)CC[C@]2(C(=O)O)CC[C@]3(C)C(=CC[C@@H]4[C@@]5(C)CC[C@H](O)C(C)(C)[C@@H]5CC[C@]43C)[C@@H]2C1,human Skin fibroblast,MTT,48 h,4.20
CC(C)C[C@H](NC(=O)[C@H](Cc1ccccc1)NC(=O)c1cnccn1)B(O)O,SK-ES1,ATP luminescence,,8.06
COc1cc(OC)c(/C=C/S(=O)(=O)Nc2ccc(OC)c(N)c2)c(OC)c1,MES-SA,trypan blue,96 h,8.40
O=C(Nc1nnc(-c2cc3ccccc3[nH]2)s1)c1cc2c([nH]c3ccccc32)c(-c2ccc(F)cc2)n1,BT-474,MTT,72 h,5.04
Cc1c(C(=O)Nc2ccc(N3C[C@@H](C)O[C@@H](C)C3)nc2)cccc1-c1ccc(OC(F)(F)F)cc1,MB002,,7 days,< 5.00
O=C(Nc1ccccc1CO)c1c[nH]c2ccc(Cl)cc12,SK-N-BE,MTT,,4.77
COc1cccc2c1C(=O)c1c(O)c3c(c(O)c1C2=O)C[C@@](O)(C(=O)CO)C[C@@H]3O[C@H]1C[C@H](N)[C@H](O)[C@H](C)O1,U373 MG,SRB,,6.06
O=C(Nc1nnc(-c2cc3ccccc3[nH]2)s1)c1cc2c([nH]c3ccccc32)c(-c2ccc(Cl)cc2)n1,BT-474,MTT,72 h,5.06
CCn1c(C)c(N=Nc2ccccc2)sc1=NN=C(C)c1c(O)c2ccccc2oc1=O,human Skin fibroblast,MTT,48 h,< 4.00
Cc1ccc2[nH]c(=O)c3cc(C(=O)NCCCN(C)Cc4ccccc4)sc3c2c1,CFPAC-1,MTT,24 h,4.77
CCN1C(=O)C(C)SC1=NN=C(C)c1c(O)c2ccccc2oc1=O (stereo not shown),human Skin fibroblast,MTT,48 h,< 4.00
COc1ccc(-c2nc(C(=O)Nc3nnc(-c4cc5ccccc5n4C)s3)cc3c2[nH]c2ccccc23)cc1,BT-474,MTT,72 h,4.85
CCn1c(C)c(N=Nc2ccc(C)cc2)sc1=NN=C(C)c1c(O)c2ccccc2oc1=O,human Skin fibroblast,MTT,48 h,< 4.00
CC[C@]1(O)C[C@@H]2CN(CCc3c([nH]c4ccccc34)[C@@](C(=O)OC)(c3cc4c(cc3OC)N(C)[C@H]3[C@@](O)(C(=O)OC)[C@H](OC(C)=O)[C@]5(CC)C=CCN6CC[C@]43[C@@H]65)C2)C1,KB 3-1,MTT,,7.28
COc1cccc(OCCCN)c1-c1cc(Nc2cnc(C#N)cn2)n[nH]1,MB002,,7 days,7.58
CCOC(=O)c1sc(=NN=C(C)c2c(O)c3ccccc3oc2=O)n(CC)c1C,human Skin fibroblast,MTT,48 h,< 4.00
CCc1cc2c(cc1N1CCC(N3CCOCC3)CC1)C(C)(C)c1[nH]c3cc(C#N)ccc3c1C2=O,MB002,,7 days,6.40
O=C(N/N=C/c1c(O)ccc2ccccc12)c1cc(-c2ccc3ccccc3c2)n[nH]1,WM278,MTS,72 h,5.21
Cn1c(-c2nnc(NC(=O)c3cc4c([nH]c5ccccc54)c(-c4ccc(F)cc4)n3)s2)cc2ccccc21,BT-474,MTT,72 h,4.74
Cn1c(=O)n(-c2ccc(C(C)(C)C#N)cc2)c2c3cc(-c4cnc5ccccc5c4)ccc3ncc21,MB002,,7 days,7.51
CCOC(=O)c1sc(=NN=C(C)c2c(O)c3ccccc3oc2=O)[nH]c1C,human Skin fibroblast,MTT,48 h,< 4.00
COc1cc(Nc2nccc(-c3cnn4nc(OC)ccc34)n2)cc(C(F)(F)F)c1,NCI-H1563,ATP luminescence,,< 5.52
Cc1cc2c(F)c(Oc3ncnn4cc(OC[C@@H](C)O)c(C)c34)ccc2[nH]1,HD-MB03,,7 days,< 5.00
Oc1ccc(Nc2nc(-c3ccc(Cl)cc3)cs2)cc1,WM278,MTS,48 h,4.67
CCn1c(=O)c(-c2ccc(-c3cncs3)cc2Cl)cc2cnc(Nc3ccc(N4CCN(C)CC4)cc3)nc21,CFPAC-1,MTT,24 h,5.16
CC(=NN=c1[nH]c(C)c(N=Nc2ccccc2)s1)c1c(O)c2ccccc2oc1=O,human Skin fibroblast,MTT,48 h,< 4.00
O=c1[nH]cc(S(=O)(=O)Nc2cccc(-c3nnc(-c4cccc(Cl)c4)o3)c2)c(=O)[nH]1,SK-MES-1,MTT,24 h,4.86
O=C(O)c1ccc2c(c1)nc(Nc1cccc(Cl)c1)c1ccncc12,HD-MB03,,,6.30
CC(C)c1cc(-c2n[nH]c(=O)n2-c2ccc3c(ccn3C)c2)c(O)cc1O,B16-F10,imaging,24 h,6.49
COc1cccc2c1C(=O)c1c(O)c3c(c(O)c1C2=O)C[C@@](O)(C(=O)CO)C[C@@H]3O[C@H]1C[C@H](N)[C@H](O)[C@H](C)O1,BT-474,MTT,72 h,5.74
CCN1CCN(Cc2ccc(Nc3ncc(F)c(-c4cc(F)c5nc(C)n(C(C)C)c5c4)n3)nc2)CC1,MB002,,7 days,7.14
COc1cc([C@@H]2c3cc4c(cc3[C@@H](O[C@@H]3O[C@@H]5CO[C@@H](C)O[C@H]5[C@H](O)[C@H]3O)[C@H]3COC(=O)[C@H]23)OCO4)cc(OC)c1O,human Skin fibroblast,,48 h,5.30
CC(=NN=c1scc(C)n1C)c1c(O)c2ccccc2oc1=O,human Skin fibroblast,MTT,48 h,< 4.00
CC[C@]1(O)C[C@H]2CN(CCc3c([nH]c4ccccc34)[C@@](C(=O)OC)(c3cc4c(cc3OC)N(C=O)[C@H]3[C@@](O)(C(=O)OC)[C@H](OC(C)=O)[C@]5(CC)C=CCN6CC[C@]43[C@@H]65)C2)C1,KB 3-1,MTT,,8.13
COc1ccc(-c2nc(C(=O)Nc3nnc(-c4cc5ccccc5[nH]4)s3)cc3c2[nH]c2ccccc23)cc1,BT-474,MTT,72 h,5.39
CC(=NN=c1sc(N=Nc2ccc(C)cc2)c(C)n1C)c1c(O)c2ccccc2oc1=O,human Skin fibroblast,MTT,48 h,< 4.00
